In ChEMBL document CHEMBL1149101, “New antibacterial agents derived from the DNA gyrase inhibitor cyclothialidine” (J Med Chem, 2004):
Values after ≈ are worked out from the molar mass of the structure shown.

Legend:
Micrococcus luteus = assay: Minimum inhibitory concentration against Micrococcus luteus ATCC 8340; assay type: functional
Method in brief: (§1)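 Agar dilution per NCCLS in BB2 agar + 1% Isovitalex + 7.5% sheep blood + menadione, compound added to melted medium at 50 °C. About 10⁴ CFU/spot from diluted overnight cultures, multipoint-inoculated.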

Neisseria meningitidis = assay: Minimum inhibitory concentration against Neisseria meningitides 69480; assay type: functional; method in brief: as §1
[1] = molecular target: DNA gyrase (Escherichia coli) (UniProt P0AES6+P0AES4)
Staphylococcus aureus [2] = assay: Minimum inhibitory concentration against Staphylococcus aureus Smith; assay type: functional
Method in brief: (§2)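 NCCLS agar dilution on Mueller–Hinton agar, compound incorporated into melted medium at 50 °C. Inoculum about 10⁴ CFU/spot from diluted overnight cultures, multipoint-applied.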

Staphylococcus aureus [3] = assay: Minimum inhibitory concentration against Staphylococcus aureus ATCC 25923; assay type: functional; method in brief: as §2
Staphylococcus aureus [4] = assay: Minimum inhibitory concentration against Staphylococcus aureus 887; assay type: functional; method in brief: as §1
Streptococcus pyogenes = assay: Minimum inhibitory concentration against Streptococcus pyogenes b15; details: Streptococcus pyogenes; read-out: MIC
Staphylococcus aureus [5] = assay: Minimum inhibitory concentration against Staphylococcus aureus; assay type: functional
[6] = Range for minimum inhibitory concentration against Staphylococcus aureus; 0.5->[…]; assay type: functional
Escherichia coli = assay: Minimum inhibitory concentration against Escherichia coli 25922; assay type: functional; method in brief: as §2
Enterococcus faecalis = assay: Minimum inhibitory concentration against Enterococcus faecalis 6; assay type: functional; method in brief: as §2
[7] = system: Stenotrophomonas maltophilia; assay: Minimum inhibitory concentration against Xanthomonas maltophilia AC739; assay type: functional; method in brief: as §2
[8] = system: Staphylococcus epidermidis; assay: Minimum inhibitory concentration against Staphylococcus epidermidis 16/2; assay type: functional; method in brief: as §2
Staphylococcus aureus [9] = assay: In vivo effective dose was determined in septicaemic mice (Staphylococcus aureus Smith) when administration iv; assay type: functional
Method in brief: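 Compound given iv as a gelatine microsuspension at 1 and 3 h post-challenge, 5 mice per group. ED50 (mg/kg) from day-4 survival by probit analysis.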

[10] = Staphylococcus aureus, read-out: MIC
[11] = Staphylococcus aureus, ATCC 25923, read-out: MIC

For COC(=O)[C@@H]1CSCc2c(N)cccc2C(=O)OCC(NC(=O)[C@H](CO)NC(=O)OC(C)(C)C)C(=O)N1 (stereo not given in full), the MIC (Micrococcus luteus) was > 128 mg/L, the MIC (Neisseria meningitidis) was > 128 mg/L and the MNEC [1] was > 100 µg/mL.

Work on COc1cc(O)c2c(c1C)C(=O)CCCCC/C(S)=N/[C@H](c1nc(CNC(C)C)no1)CSC2.Cl yielded an MNEC [1] of 0.002 µg/mL.

In the case of COC(=O)[C@@H]1CSCc2c(O)cc(OC)c(C)c2C(=O)OCCCCCCCC/C(S)=N/1, the MNEC [1] is reported as > 1 µg/mL.

In the case of Cc1c(O)cc(O)c2c1C(=O)OCCC(=O)NCCSC2, the MIC (Micrococcus luteus) is reported as > 128 mg/L and the MNEC [1] is reported as 20 µg/mL.

Work on COC(=O)[C@@H]1CSCc2c(O)cc(OC)c(C)c2C(=O)OCCC/C(S)=N/1 yielded an MIC (Staphylococcus aureus [2]; [10]) of 2 mg/L (≈ 4.84 µM), an MIC (Staphylococcus aureus [3]; [11]) of 4 mg/L (≈ 9.67 µM) and an MNEC [1] of 0.4 µg/mL.

With COC(=O)[C@@H]1CSCc2c(OC)cc(O)c(C)c2C(=O)OCC(NC(=O)OC(C)(C)C)C(=O)N1 (stereo not given in full) the MIC (Micrococcus luteus) was > 128 mg/L, the MIC (Neisseria meningitidis) was 128 mg/L (≈ 257 µM) and the MNEC [1] was > 1 µg/mL.

For COC(=O)[C@@H]1CSCc2c(O)cc(O)c(C)c2C(=O)OCCC(=O)N1, the MIC (Micrococcus luteus) was 16 mg/L (≈ 43.3 µM), the MIC (Neisseria meningitidis) was 32 mg/L (≈ 86.6 µM) and the MNEC [1] was 0.25 µg/mL.

For COC(=O)[C@@H]1CSCc2ccccc2C(=O)OCC(NC(=O)OC(C)(C)C)C(=O)N1 (stereo not given in full), the MNEC [1] was > 1 µg/mL.

With COC(=O)[C@@H]1CSCc2c(O)cc(OC)c(C)c2C(=O)OC[C@@H](C)C(=O)N1 the MIC (Micrococcus luteus) was 64 mg/L (≈ 161 µM), the MIC (Neisseria meningitidis) was 64 mg/L (≈ 161 µM) and the MIC (Staphylococcus aureus [4]) was > 64 mg/L. The MNEC [1] was 4 µg/mL and the MIC (Streptococcus pyogenes) was > 64 mg/L.

In the case of COC(=O)[C@@H]1CSCc2c(O)cc(OC)c(C)c2C(=O)OCC(=O)N1, the MIC (Staphylococcus aureus [2]; [10]) is reported as > 64 mg/L, the MIC (Staphylococcus aureus [3]; [11]) is reported as > 64 mg/L and the MNEC [1] is reported as > 1 µg/mL.

In the case of O=C(O)c1cn(C2CC2)c2cc(N3CCNCC3)c(F)cc2c1=O [CIPROFLOXACIN], the MIC50 (Staphylococcus aureus [5]) is reported as 0.5 mg/L (≈ 1.51 µM), the MIC90 (Staphylococcus aureus [5]) is reported as > 16 mg/L and the Range [6] is reported as 16 µg/mL.

In the case of COc1cc(O)c2c(c1C)C(=O)OC[C@H](NC(=O)OC(C)(C)C)C(=O)N[C@H](C(N)=O)CSC2, the MIC (Micrococcus luteus) is reported as 16 mg/L (≈ 33.1 µM), the MIC (Neisseria meningitidis) is reported as 4 mg/L (≈ 8.27 µM) and the MIC (Staphylococcus aureus [4]) is reported as > 64 mg/L. It also gave an MNEC [1] of 0.1 µg/mL and an MIC (Streptococcus pyogenes) of 16 mg/L (≈ 33.1 µM).

With COC(=O)[C@@H]1CSCc2c(O)cc(O)c(C)c2C(=O)OC[C@H](NC(=O)[C@@H]2CCCN2C(=O)OC(C)(C)C)C(=O)N1 the MIC (Micrococcus luteus) was 64 mg/L (≈ 110 µM), the MIC (Staphylococcus aureus [4]) was > 64 mg/L and the MNEC [1] was 2.5 µg/mL. For the same compound, the MIC (Streptococcus pyogenes) was > 64 mg/L.

In the case of COC(=O)[C@@H]1CSCc2c(O)cc(O)c(C)c2C(=O)OCC(NC(=O)CCO)C(=O)N1 (stereo not given in full), the MIC (Micrococcus luteus) is reported as 16 mg/L (≈ 35.1 µM), the MIC (Staphylococcus aureus [4]) is reported as > 64 mg/L and the MNEC [1] is reported as 0.2 µg/mL. For the same compound, the MIC (Streptococcus pyogenes) was > 64 mg/L.

COc1cc(O)c2c(c1C)C(=O)O[C@H](CO)CC/C(S)=N/[C@H](c1nc(C)no1)CSC2 gave an MNEC [1] of 0.01 µg/mL.

For COC(=O)[C@@H]1CSCc2c(O)cc(OC)c(C)c2C(=O)OCCCC(=O)N1, the MIC (Staphylococcus aureus [2]; [10]) was 32 mg/L (≈ 80.5 µM), the MIC (Staphylococcus aureus [3]; [11]) was 64 mg/L (≈ 161 µM) and the MNEC [1] was 2 µg/mL.

For COC(=O)[C@@H]1CSCc2c(O)cc(OC)c(C)c2C(=O)OCCCC/C(S)=N/1, the MIC (Escherichia coli) was > 64 mg/L, the MIC (Enterococcus faecalis) was 1 mg/L (≈ 2.34 µM) and the MIC (Staphylococcus aureus [2]) was 0.25 mg/L (≈ 0.585 µM). The MIC (Staphylococcus aureus [2]; [10]) was 0.25 mg/L (≈ 0.585 µM), the MIC (Staphylococcus aureus [3]) was 0.5 mg/L (≈ 1.17 µM) and the MIC (Staphylococcus aureus [3]; [11]) was 0.5 mg/L (≈ 1.17 µM). For the same compound, the MIC [7] was 8 mg/L (≈ 18.7 µM), the MIC [8] was < 0.12 mg/L and the MNEC [1] was 0.01 µg/mL. For the same compound, the MIC (Streptococcus pyogenes) was 1 mg/L (≈ 2.34 µM).

In the case of COc1cc(O)c2c(c1C)C(=O)OC[C@H](NC(=O)OC(C)(C)C)C(=O)N[C@H](CO)CSC2, the MIC (Micrococcus luteus) is reported as 64 mg/L (≈ 136 µM), the MIC (Neisseria meningitidis) is reported as 64 mg/L (≈ 136 µM) and the MIC (Staphylococcus aureus [4]) is reported as > 64 mg/L. It also gave an MNEC [1] of 2.5 µg/mL and an MIC (Streptococcus pyogenes) of 64 mg/L (≈ 136 µM).

With COC(=O)[C@@H]1CSCc2c(O)cc(OC)c(C)c2C(=O)OCCCCCC/C(S)=N/1 the MIC (Staphylococcus aureus [2]; [10]) was 16 mg/L (≈ 35.1 µM), the MIC (Staphylococcus aureus [3]; [11]) was 16 mg/L (≈ 35.1 µM) and the MNEC [1] was 0.5 µg/mL.

For COC(=O)[C@@H]1CSCc2c(O)cc(O)c(C)c2C(=O)OC[C@H](NC(C)=O)C(=O)N1, the MIC (Micrococcus luteus) was 128 mg/L (≈ 300 µM), the MIC (Neisseria meningitidis) was 32 mg/L (≈ 75 µM) and the MIC (Staphylococcus aureus [4]) was > 64 mg/L. For the same compound, the MNEC [1] was 0.4 µg/mL and the MIC (Streptococcus pyogenes) was > 64 mg/L.

For COC(=O)[C@H]1CSCc2c(O)cc(O)c(C)c2C(=O)OC[C@H](NC(=O)OC(C)(C)C)C(=O)N1, the MIC (Micrococcus luteus) was 128 mg/L (≈ 264 µM), the MIC (Neisseria meningitidis) was 128 mg/L (≈ 264 µM) and the MNEC [1] was 4 µg/mL.

For COc1cc(O)c2c(c1C)C(=O)O[C@H](CO)CCC/C(S)=N/[C@H](c1nc(C)no1)CSC2, the MIC (Escherichia coli) was > 64 mg/L, the MIC (Enterococcus faecalis) was 0.5 mg/L (≈ 1.04 µM) and the ED50 (Staphylococcus aureus [9]) was 8.5 mg/kg. For the same compound, the MIC (Staphylococcus aureus [2]; [10]) was 0.5 mg/L (≈ 1.04 µM), the MIC (Staphylococcus aureus [3]; [11]) was 0.5 mg/L (≈ 1.04 µM) and the MIC [7] was 4 mg/L (≈ 8.31 µM). For the same compound, the MIC [8] was < 0.12 mg/L, the MNEC [1] was 0.005 µg/mL and the MIC (Streptococcus pyogenes) was 0.5 mg/L (≈ 1.04 µM).

In the case of COC(=O)[C@@H]1CSCc2c(O)cc(OC)c(C)c2C(=O)OCCCCCC(=O)N1, the MIC (Staphylococcus aureus [2]; [10]) is reported as 32 mg/L (≈ 75.2 µM), the MIC (Staphylococcus aureus [3]; [11]) is reported as > 64 mg/L and the MNEC [1] is reported as 2 µg/mL.

Cc1c(O)cc(O)c2c1C(=O)OCC(NC(=O)OC(C)(C)C)C(=O)NCCSC2 (stereo not given) gave an MIC (Micrococcus luteus) of 32 mg/L (≈ 75 µM) and an MNEC [1] of 1 µg/mL.
